Reference: ChEMBL document CHEMBL1151790, “Novel angular furoquinolinones bearing flexible chain as antitumor agent: design, synthesis, cytotoxic evaluation, and DNA-binding studies” (Bioorg Med Chem, 2008)
pIC50: −log10 of the molar value. Active and inactive are the calls of the source. No cut-off for these calls is given here.

Key:
HeLa = test: Cytotoxicity against human HeLa cells by MTT assay; type: functional, cell-based
How it was run: (§1)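 Cells run without irradiation; cytotoxicity read by microculture tetrazolium–formazan (MTT) method, reported as IC50.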

K562 = test: Cytotoxicity against human K562 cells by MTT assay; type: functional, cell-based; how it was run: as §1
[1] = Cytotoxicity against human QGY cells by MTT assay; type: functional, cell-based; how it was run: as §1
Escherichia coli [2] = test: Induction of DNA cleavage activity in Escherichia coli pBR322 DNA by gel electrophoresis
How it was run: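 Plasmid pBR322 DNA (25 ng/µL) incubated with compound at several concentrations in Tris–HCl (20 mM, pH 7.5), 25 °C, 12 h, no irradiation. Products resolved on 1% agarose with ethidium bromide staining; supercoiled (I), nicked (II), linear (III) forms scored; triplicate.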

DNA [3] = test: Binding affinity to calf thymus DNA by fluorescence quenching technique; type: nucleic-acid assay; details: Bos taurus
How it was run: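 Calf-thymus DNA held at 50 µM with compound at […] in Tris–HCl (30 mM, pH 7.5); matching compound-only samples served as controls. Solutions […] 1 day at 25 °C in the dark, then fluorescence wavelength and intensity area measured.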

A549 = test: Cytotoxicity against human A549 cells by SRB assay; type: functional, cell-based
How it was run: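 Cells run without irradiation; cytotoxicity read by sulforhodamine B dye staining, reported as IC50.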

P388 = test: Cytotoxicity against mouse P388 cells by MTT assay; type: functional, cell-based; how it was run: as §1
Escherichia coli [4] = test: Induction of DNA photocleavage activity in Escherichia coli pBR322 DNA assessed as form 3 linear in presence of irradiation by gel electrophoresis
How it was run: (§2)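 pBR322 DNA (25 ng/µL) with compound at several concentrations in Tris–HCl (20 mM, pH 7.5), irradiated 2 h. Analysed on 1% agarose gel with ethidium bromide; supercoiled form I, nicked form II, linear form III; triplicate runs.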

Escherichia coli [5] = test: Induction of DNA photocleavage activity in Escherichia coli pBR322 DNA assessed as form 2 […] in presence of irradiation by gel electrophoresis; how it was run: as §2
DNA [6] = test: Binding affinity to calf thymus DNA by circular dichroism spectra; type: nucleic-acid assay; details: Bos taurus
How it was run: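 CD spectra recorded on 10 µM compound with 100 µM calf-thymus DNA in Tris–HCl buffer (pH 7.0), 1-cm quartz cell, 200–600 nm; buffer-alone spectrum subtracted. DNA checked protein-free by A260/A280 1.8–1.9 and quantified from 260 nm absorbance.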

Structure (SMILES): Cc1oc2ccc3c(C)cc(=O)n(CCCN(C)C)c3c2c1C
- pIC50 (HeLa): 4.46
- pIC50 (K562): 4.15
- pIC50 [1]: 4.13
- Activity (Escherichia coli [2]): inactive
- Kb (DNA [3]): 2.53 ×10⁵ /M
- pIC50 (A549): 4.53
- pIC50 (P388): 4.34

Structure (SMILES): CCn1c(=O)cc(C)c2ccc3oc(C)c(C)c3c21
- pIC50 (HeLa): < 4.00
- pIC50 (K562): < 4.00
- pIC50 [1]: < 4.00
- Kb (DNA [3]): 2.79 ×10⁵ /M
- pIC50 (A549): < 4.00
- pIC50 (P388): < 4.00

Structure (SMILES): Cc1oc2ccc3c(C)cc(=O)n(CC#N)c3c2c1C
- pIC50 (HeLa): < 4.00
- pIC50 (K562): < 4.00
- pIC50 [1]: < 4.00
- Kb (DNA [3]): 2.06 ×10⁵ /M
- pIC50 (A549): < 4.00
- pIC50 (P388): < 4.00

Structure (SMILES): Cc1oc2ccc3c(C)cc(=O)[nH]c3c2c1C
- pIC50 (HeLa): 4.05
- Activity (Escherichia coli [4]): Active
- pIC50 (K562): < 4.00
- Activity (Escherichia coli [5]): Active
- pIC50 [1]: 4.00
- Activity (Escherichia coli [2]): inactive
- Kb (DNA [3]): 2.57 ×10⁵ /M
- pIC50 (A549): 4.00
- pIC50 (P388): < 4.00

Structure (SMILES): Cc1oc2ccc3c(C)cc(=O)n(CC(=O)NCCN(C)C)c3c2c1C
- pIC50 (HeLa): 4.68
- Activity (Escherichia coli [4]): Active
- Activity (Escherichia coli [5]): Active
- Activity (Escherichia coli [2]): inactive
- Kb (DNA [3]): 1.58 ×10⁵ /M
- pIC50 (A549): 4.69
- pIC50 (P388): 4.84

Structure (SMILES): Cc1oc2ccc3c(C)cc(=O)n(Cc4ccccc4)c3c2c1C
- pIC50 (HeLa): < 4.00
- pIC50 (K562): < 4.00
- pIC50 [1]: < 4.00
- Kb (DNA [3]): 3.15 ×10⁵ /M
- pIC50 (A549): < 4.00
- pIC50 (P388): < 4.00

Structure (SMILES): Cc1oc2ccc3c(C)cc(=O)n(CC[N+](C)(C)C)c3c2c1C
- pIC50 (HeLa): 4.31
- Kb (DNA [3]): 3.18 ×10⁵ /M

Structure (SMILES): CCOC(=O)Cn1c(=O)cc(C)c2ccc3oc(C)c(C)c3c21
- pIC50 (HeLa): < 4.00
- pIC50 (K562): < 4.00
- pIC50 [1]: < 4.00
- Kb (DNA [3]): 2.54 ×10⁵ /M
- pIC50 (A549): < 4.00
- pIC50 (P388): < 4.00

Structure (SMILES): Cc1oc2ccc3c(C)cc(=O)n(CCN(C)C)c3c2c1C
- pIC50 (HeLa): 4.41
- Activity (Escherichia coli [4]): Active
- pIC50 (K562): 4.25
- Activity (Escherichia coli [5]): Active
- Activity (DNA [6]): Active
- pIC50 [1]: 4.14
- Activity (Escherichia coli [2]): inactive
- Kb (DNA [3]): 2.66 ×10⁵ /M
- pIC50 (A549): 4.52
- pIC50 (P388): 4.29

Structure (SMILES): Cc1oc2ccc3c(C)cc(=O)n(CC(=O)O)c3c2c1C
- pIC50 (HeLa): < 4.00
- Kb (DNA [3]): 2.69 ×10⁵ /M
